Measured values pooled from the literature.
Lines come from different studies, so protocols differ.
Organism: Human immunodeficiency virus 1
Read-out: viral replication

Structure (SMILES) | action | method | cells | strain | time | quantity | result
Cc1cn([C@H]2C[C@H](N=[N+]=[N-])[C@@H](CO)O2)c(=O)[nH]c1=O | inhibitor |  | CEM-GFP |  | 8 days | IC50 | 0.094 µg/mL
Cc1nc(C(CN)NC(=O)C(=O)Nc2ccc3c(c2)OCO3)sc1CO (stereo not drawn) |  | ELISA | MT2 |  |  | IC50 | > 79 µM
C[C@@H](O[C@H]1OCCN(Cc2n[nH]c(=O)[nH]2)[C@H]1c1ccc(F)cc1)c1cc(C(F)(F)F)cc(C(F)(F)F)c1 | inhibitor | ELISA | human PBMC | BAL |  | IC50 | 6.4 µM
OCc1cc(C(O)CNCCCCCCOCCCCc2ccccc2)ccc1O (stereo not drawn) | inhibitor |  | TZM-bl |  |  | EC50 | 20 µM
O=C(O)c1cc(O)c(O)c(O)c1 | inhibitor | luciferase | TZM-bl |  | 48 h | IC50 | 0.36 µg/mL
CN1CC[C@H](c2c(O)cc(O)c3c(=O)cc(-c4ccccc4Cl)oc23)[C@H](O)C1 | inhibitor |  | human PBMC |  | 6 days | EC50 | 0.02 µM
C/C(=C\C(=O)OCCCCCCCCC(=O)O)C[C@@H]1OC[C@H](C[C@@H]2O[C@H]2[C@@H](C)[C@H](C)O)[C@@H](O)[C@H]1O | inhibitor |  | TZM-bl |  |  | EC50 | > 100 µM
O=c1cc(-c2ccc(O)cc2)oc2cc(O)cc(O)c12 | inhibitor |  | human PBMC |  | 6 days | EC50 | 5 µM
CCOC(=O)c1cccc(Cn2ccc3ccc(-c4ccc5ccn(Cc6cccc(C(=O)O)c6)c5c4)cc32)c1 | inhibitor |  | MAGI | BAL |  | IC90 | 28.9 µM
O=c1oc2c(O)c(O)cc3c(=O)oc4c(O)c(O)cc1c4c23 | inhibitor | luciferase | TZM-bl |  | 48 h | IC50 | 18.8 µg/mL
O=C(O)c1cc(F)cc(Cn2ccc3ccc(-c4ccc5ccn(Cc6cccc(OC(F)(F)F)c6)c5c4)cc32)c1 | inhibitor |  |  | IIIB |  | IC50 | 2 µM
CC(C)C[C@H](NC(=O)[C@@H](NC(=O)[C@@H]1CCCN1C(=O)[C@@H](NC(=O)[C@H](CO)NC(=O)[C@@H](NC(=O)[C@H](CCC(N)=O)NC(=O)[C@@H]1CCCN1C(=O)[C@@H](NC(=O)[C@H](CCCCN)NC(=O)[C@H](CCCCN)NC(=O)[C@@H](NC(=O)[C@H](Cc1ccc(O)cc1)NC(=O)[C@H](CCCNC(=N)N)NC(=O)[C@@H](NC(=O)[C@@H](N)CC(C)C)C(C)C)[C@@H](C)O)C(C)C)C(C)C)[C@@H](C)O)[C@@H](C)O)C(=O)O | inhibitor |  | TZM-bl |  |  | IC50 | > 10 µM
O=c1cc(-c2ccc(O)c(O)c2)oc2cc(O)cc(O)c12 | inhibitor |  | human PBMC |  | 6 days | EC50 | 12.7 µM
Cc1cn([C@H]2C[C@H](N=[N+]=[N-])[C@@H](CO)O2)c(=O)[nH]c1=O | inhibitor | ELISA | human PBMC | NL43 | 7 days | IC50 | 0.005 µM
C[N+](C)(C)CCCn1c(=O)c2cc(Br)c3c(=O)n(CCC[N+](C)(C)C)c(=O)c4c5[nH]c6ccccc6[nH]c5c(c1=O)c2c34 |  |  | TZM-bl | NL43 | 48 h | IC50 | > 5 µM
